Values belong to the compound of their own block, whether it stands above or below them. Active and inactive are the calls of the source. The calls are words filed in the database; no cut-off is given here. Peptide text beside a SMILES is read from it.
Key:
[1] = pA2 value, a dose-response plot was obtained by determining the response when the concentration of glucagon was varied while the concentration was kept same.
Glucagon receptor [2] = target: T1, Glucagon receptor (Rattus norvegicus, UniProt P30082); experiment: (§1) Compound was evaluated for its ability to displace radiolabeled glucagon (inactive up to 100 uM)
Glucagon receptor [3] = target: T1, Glucagon receptor; experiment: Compound was evaluated for its ability to displace radiolabeled glucagon
Method in brief: (§2)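 Incubation 10 min at 30 °C, then ice cooling and filtration on 0.45 μm cellulose acetate, gamma counting. Nonspecific binding taken with 1024 nM unlabeled peptide and subtracted. Read as % inhibition of specific binding. Triplicates, repeated twice.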

[4] = target: T2, Adenylate cyclase (Rattus norvegicus) (UniProt D4A3N4+P26770+Q04400+P26769+Q03343+P40146+Q8CFM9+P21932); experiment: Relative potency was evaluated by measuring potency for conversion of [alpha-32P]ATP to cyclic 3',5'-AMP relative to glucagon; assay type: protein assay
[5] = target: Glucagon receptor (Rattus norvegicus) (UniProt P30082); experiment: Relative binding by measuring competition for glucagon receptor between [125]glucagon and the compound.; method in brief: as §2
Glucagon receptor [6] = target: T1, Glucagon receptor; experiment: IC50 value was expressed for inhibition of [125]glucagon specific binding.; method in brief: as §2
Glucagon receptor [7] = target: T1, Glucagon receptor; experiment: IC50 value was expressed as inhibition of [125]glucagon specific binding.; method in brief: as §2
[8] = A dose-response plot was obtained by determining the response when the concentration of glucagon was varied while the concentration was kept same.
[9] = target: T2, Adenylate cyclase (Rattus norvegicus); experiment: Adenylate cyclase stimulation; Inactive up to 100 uM.; assay type: protein assay
[10] = target: T2, Adenylate cyclase (Rattus norvegicus); experiment: Maximum stimulation of adenylate cyclase.; assay type: protein assay
[11] = target: Glucagon receptor (Rattus norvegicus) (UniProt P30082); experiment: as §1; method in brief: as §2
Adenylate cyclase [12] = experiment: Adenylate cyclase activity of the compound, expressed as effective concentration; assay type: protein assay
Method in brief: (§3)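 Rat liver plasma membranes (male Sprague–Dawley, 200–250 g; sucrose-gradient purified), 35 μg protein in 0.1 mL with 1 mM [α-32P]ATP, 5 mM MgCl2, GTP, 1 mM EDTA, 1 mM cAMP plus [3H]cAMP tracer, 25 mM Tris pH 7.5, 0.4% BSA, phosphocreatine/creatine kinase regeneration. Labeled cAMP isolated by sequential Dowex and alumina chromatography.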

Adenylate cyclase [13] = experiment: Effective concentration required for 50% conversion of [alpha-32P]ATP to cyclic 3',5'-AMP.; assay type: protein assay; method in brief: as §3
[14] = target: T2, Adenylate cyclase (Rattus norvegicus); experiment: Adenylate cyclase activity of the compound, evaluated for the percentage maximum stimulation; assay type: protein assay; method in brief: as §3
[15] = target: Glucagon receptor (Rattus norvegicus) (UniProt P30082); experiment: Relative binding was evaluated by measuring competition for glucagon receptor between [125I]glucagon and the compound.
[16] = target: T2, Adenylate cyclase (Rattus norvegicus); experiment: Adenylate cyclase activity of the compound, expressed as effective concentration (inactive up to 100 uM); assay type: protein assay
Method in brief: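 Adenylate cyclase in rat liver plasma membranes (35 μg protein), in 0.1 mL of 1 mM [α-32P]ATP, 5 mM MgCl2, […], 1 mM EDTA, 1 mM cAMP with [3H]cAMP tracer, 25 mM Tris pH 7.5, 0.4% BSA, plus a phosphocreatine/creatine phosphokinase regenerating system. [32P]cAMP isolated on Dowex and alumina columns.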

Glucagon receptor (Rattus norvegicus), sequence (P30082 whole entry): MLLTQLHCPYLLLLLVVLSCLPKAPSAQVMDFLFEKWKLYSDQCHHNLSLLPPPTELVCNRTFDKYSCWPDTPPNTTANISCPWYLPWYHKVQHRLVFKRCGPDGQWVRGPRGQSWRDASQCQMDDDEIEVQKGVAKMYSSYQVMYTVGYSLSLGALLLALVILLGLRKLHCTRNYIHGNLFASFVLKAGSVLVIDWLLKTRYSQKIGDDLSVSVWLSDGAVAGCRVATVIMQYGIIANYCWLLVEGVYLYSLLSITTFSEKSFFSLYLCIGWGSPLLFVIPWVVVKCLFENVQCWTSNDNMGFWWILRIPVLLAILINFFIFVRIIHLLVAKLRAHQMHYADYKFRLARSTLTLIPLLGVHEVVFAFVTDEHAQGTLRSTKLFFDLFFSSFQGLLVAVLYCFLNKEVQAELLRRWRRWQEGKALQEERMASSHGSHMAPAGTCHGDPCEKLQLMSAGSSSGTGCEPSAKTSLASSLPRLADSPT
T1 sequence (P30082 whole entry): as above

IC50 (Glucagon receptor [3]): 3.75 nM
Compound: CSCC[C@H](NC(=O)[C@H](CC(C)C)NC(=O)[C@H](Cc1c[nH]c2ccccc12)NC(=O)[C@H](CCC(N)=O)NC(=O)[C@@H](NC(=O)[C@H](Cc1ccccc1)NC(=O)[C@H](CC(=O)O)NC(=O)[C@H](CCC(N)=O)NC(=O)[C@H](C)NC(=O)[C@H](CCCN=C(N)N)NC(=O)[C@H](CCCN=C(N)N)NC(=O)[C@H](CO)NC(=O)[C@H](CC(=O)O)NC(=O)[C@H](CC(C)C)NC(=O)[C@H](Cc1ccc(O)cc1)NC(=O)[C@H](CCCCN)NC(=O)[C@H](CO)NC(=O)[C@H](Cc1ccc(O)cc1)NC(=O)[C@H](CCC(=O)O)NC(=O)[C@H](CO)NC(=O)[C@@H](NC(=O)[C@H](Cc1ccccc1)NC(=O)[C@@H](NC(=O)CNC(=O)[C@H](CCC(N)=O)NC(=O)[C@@H](N)CO)[C@@H](C)O)[C@@H](C)O)C(C)C)C(=O)N[C@@H](CC(N)=O)C(=O)N[C@H](C(N)=O)[C@@H](C)O
pA2 [1]: 7.25

Relative potency [4]: 0.0001%
Relative binding [5]: 0.0001%
Compound: CC(C)C[C@H](NC(=O)[C@H](Cc1ccc(O)cc1)NC(=O)[C@H](CCCCN)NC(=O)[C@H](CO)NC(=O)[C@H](Cc1ccc(O)cc1)NC(=O)[C@H](CC(=O)O)NC(=O)[C@H](CO)NC(=O)[C@@H](NC(=O)[C@H](Cc1ccccc1)NC(=O)[C@@H](NC(=O)CNC(=O)[C@H](CCC(N)=O)NC(=O)[C@H](CO)NC(=O)[C@@H](N)Cc1c[nH]cn1)[C@@H](C)O)[C@@H](C)O)C(=O)N[C@@H](CC(N)=O)C(=O)N[C@@H](CO)C(=O)N[C@@H](CCCN=C(N)N)C(=O)O

IC50 (Glucagon receptor [6]): 781 nM
Compound: CSCC[C@H](NC(=O)[C@H](CC(C)C)NC(=O)[C@H](Cc1c[nH]c2ccccc12)NC(=O)[C@H](CCC(N)=O)NC(=O)[C@@H](NC(=O)[C@H](Cc1ccccc1)NC(=O)[C@H](CC(=O)O)NC(=O)[C@H](CCC(N)=O)NC(=O)[C@H](C)NC(=O)[C@H](CCCN=C(N)N)NC(=O)[C@H](CCCN=C(N)N)NC(=O)[C@H](CO)NC(=O)[C@H](CC(=O)O)NC(=O)[C@H](CC(C)C)NC(=O)[C@H](Cc1ccc2ccccc2c1)NC(=O)[C@H](CCCCN)NC(=O)[C@H](CO)NC(=O)[C@H](Cc1ccc(O)cc1)NC(=O)CCCc1ccccc1)C(C)C)C(=O)N[C@@H](CC(N)=O)C(=O)N[C@H](C(N)=O)[C@@H](C)O (HELM PEPTIDE1{[O=C(CCCc1ccccc1)[*:2]].Y.S.K.[O=C([C@H](Cc1ccc2ccccc2c1)N[*:1])[*:2]].L.D.S.R.R.A.Q.D.F.V.Q.W.L.M.N.T.[am]}$$$$V2.0)
pA2 [1]: 6.7

IC50 (Glucagon receptor [7]): 249 nM
Compound: CSCC[C@H](NC(=O)[C@H](CC(C)C)NC(=O)[C@H](Cc1c[nH]c2ccccc12)NC(=O)[C@H](CCC(N)=O)NC(=O)[C@@H](NC(=O)[C@H](Cc1ccccc1)NC(=O)[C@H](CC(=O)O)NC(=O)[C@H](CCC(N)=O)NC(=O)[C@H](C)NC(=O)[C@H](CCCN=C(N)N)NC(=O)[C@H](CCCN=C(N)N)NC(=O)[C@H](CO)NC(=O)[C@H](CC(=O)O)NC(=O)[C@H](CC(C)C)NC(=O)[C@H](Cc1ccc(O)cc1)NC(=O)[C@H](CCCCN)NC(=O)[C@H](CO)NC(=O)[C@H](Cc1ccc(O)cc1)NC(=O)Cc1ccccc1)C(C)C)C(=O)N[C@@H](CC(N)=O)C(=O)N[C@H](C(N)=O)[C@@H](C)O (HELM PEPTIDE1{[O=C(Cc1ccccc1)[*:2]].Y.S.K.Y.L.D.S.R.R.A.Q.D.F.V.Q.W.L.M.N.T.[am]}$$$$V2.0)
pA2 [8]: 7.37

IA [9]: Inactive up to 100 uM
IA [11]: Inactive up to 100 uM
Relative binding [5]: 0%
Max stimulation [10]: 0%
Compound: Ac-FTSDYSKYL-NH2

Relative potency [4]: < 0.0001%
Relative binding [15]: < 0.0001%
Compound: H-HSQGTF-OH

IA [9]: Inactive up to 100 uM
IA [11]: Inactive up to 100 uM
Relative binding [5]: 0%
Max stimulation [10]: 0%
Compound: H-YSKYLDSRRAQ-NH2

The next lines start with the compound.

Compound: CSCC[C@H](NC(=O)[C@H](CC(C)C)NC(=O)[C@H](Cc1c[nH]c2ccccc12)NC(=O)[C@H](CCC(N)=O)NC(=O)[C@@H](NC(=O)[C@H](Cc1ccccc1)NC(=O)[C@H](CC(=O)O)NC(=O)[C@H](CCC(N)=O)NC(=O)[C@H](C)NC(=O)[C@H](CCCN=C(N)N)NC(=O)[C@H](CCCN=C(N)N)NC(=O)[C@H](CO)NC(=O)[C@H](CC(=O)O)NC(=O)[C@H](CC(C)C)NC(=O)[C@H](Cc1ccc(O)cc1)NC(=O)[C@H](CCCCN=C(N)N)NC(=O)[C@H](CO)NC(=O)[C@H](Cc1ccc(O)cc1)NC(=O)[C@H](CC(=O)O)NC(=O)[C@H](CO)NC(=O)[C@@H](NC(=O)[C@H](Cc1ccccc1)NC(=O)[C@@H](NC(=O)CNC(=O)[C@H](CCC(N)=O)NC(=O)[C@H](CO)NC(=O)[C@H](Cc1c[nH]cn1)Nc1c([N+](=O)[O-])cc([N+](=O)[O-])cc1[N+](=O)[O-])[C@@H](C)O)[C@@H](C)O)C(C)C)C(=O)N[C@@H](CC(N)=O)C(=O)N[C@H](C(=O)O)[C@@H](C)O
pA2 [1]: 8.16
IC50 (Glucagon receptor [2]): 15 nM

Compound: CC(C)C[C@H](NC(=O)[C@H](Cc1ccc(O)cc1)NC(=O)[C@H](CCCCN)NC(=O)[C@H](CO)NC(=O)[C@H](Cc1ccc(O)cc1)NC(=O)[C@H](CC(=O)O)NC(=O)[C@H](CO)NC(=O)[C@@H](NC(=O)[C@H](Cc1ccccc1)NC(=O)[C@@H](NC(=O)CNC(=O)[C@H](CCC(N)=O)NC(=O)[C@H](CO)NC(=O)[C@@H](N)Cc1c[nH]cn1)[C@@H](C)O)[C@@H](C)O)C(=O)N[C@@H](CC(=O)O)C(=O)N[C@@H](CO)C(=O)N[C@@H](CCCN=C(N)N)C(=O)N[C@@H](CCCN=C(N)N)C(=O)N[C@@H](C)C(=O)N[C@@H](CCC(N)=O)C(=O)N[C@@H](CC(=O)O)C(=O)N[C@@H](Cc1ccccc1)C(=O)N[C@H](C(=O)N[C@@H](CCC(N)=O)C(=O)O)C(C)C
Relative potency [4]: 0.0002%
Relative binding [5]: 0.0002%

Compound: CC(C)C[C@H](NC(=O)[C@H](Cc1ccc(O)cc1)NC(=O)[C@H](CCCCN)NC(=O)[C@H](CO)NC(=O)[C@H](Cc1ccc(O)cc1)NC(=O)[C@H](CC(=O)O)NC(=O)[C@H](CO)NC(=O)[C@@H](NC(=O)[C@H](Cc1ccccc1)NC(=O)[C@@H](NC(=O)CNC(=O)[C@H](CCC(N)=O)NC(=O)[C@H](CO)NC(=O)[C@@H](N)Cc1c[nH]cn1)[C@@H](C)O)[C@@H](C)O)C(=O)N[C@@H](CC(=O)O)C(=O)O
Relative potency [4]: < 0.0001%
Relative binding [5]: < 0.0001%

Compound: CSCC[C@H](NC(=O)[C@H](CC(C)C)NC(=O)[C@H](Cc1c[nH]c2ccccc12)NC(=O)[C@H](CCC(N)=O)NC(=O)[C@@H](NC(=O)[C@H](Cc1ccccc1)NC(=O)[C@H](CC(=O)O)NC(=O)[C@H](CCC(N)=O)NC(=O)[C@H](C)NC(=O)[C@H](CCCN=C(N)N)NC(=O)[C@H](CCCN=C(N)N)NC(=O)[C@H](CO)NC(=O)[C@H](CC(=O)O)NC(=O)[C@H](CC(C)C)NC(=O)[C@H](Cc1ccc2ccccc2c1)NC(=O)[C@H](CCCCN)NC(=O)[C@H](CO)NC(=O)[C@H](Cc1ccc2ccccc2c1)NC(C)=O)C(C)C)C(=O)N[C@@H](CC(N)=O)C(=O)N[C@H](C(N)=O)[C@@H](C)O (HELM PEPTIDE1{[ac].[O=C([C@H](Cc1ccc2ccccc2c1)N[*:1])[*:2]].S.K.[O=C([C@H](Cc1ccc2ccccc2c1)N[*:1])[*:2]].L.D.S.R.R.A.Q.D.F.V.Q.W.L.M.N.T.[am]}$$$$V2.0)
IA [9]: Inactive up to 100 uM
Relative binding [5]: 0.19%
Max stimulation [10]: 0%
pA2 [8]: 6.87

Compound: Ac-FTSDYSKYLDSRRAQDFVQWLMNT-NH2
IC50 (Glucagon receptor [7]): 31 nM
pA2 [8]: 6.57

Compound: GLUCAGON [listing 1 of 2 here]
EC50 (Adenylate cyclase [12]): 5.9 nM
EC50 (Adenylate cyclase [13]): 8 nM

Compound: GLUCAGON [listing 2 of 2 here]
Relative binding [5]: 100%
Max stimulation [14]: 100%

Compound: H-DSRRAQDFVQWL-NH2
IA [9]: Inactive up to 100 uM
IA [11]: Inactive up to 100 uM
Relative binding [5]: 0%
Max stimulation [10]: 0%

Compound: H-HSQGTFTSDYS-NH2
IA [11]: Inactive up to 100 uM
Relative binding [5]: 0%
IA [16]: Inactive up to 100 uM
Max stimulation [10]: 0%

Compound: H-SQGTTSEYSKYLDSRRAQDFVQWLMNT-NH2
IC50 (Glucagon receptor [3]): 48 nM
pA2 [1]: 8.2

Compound: H-TFTSDYSKYLDS-NH2
IA [11]: Inactive up to 100 uM
Relative binding [5]: 0%
IA [16]: Inactive up to 100 uM
Max stimulation [10]: 0%
